In ChEMBL document CHEMBL1821628, “Anti-inflammatory endiandric acid analogues from the roots of Beilschmiedia tsangii” (J Nat Prod, 2011):
pIC50: −log10 of the molar value.

Tests used:
[1] = target: T1, Nitric oxide synthase, inducible (Mus musculus, UniProt P29477); conditions: raw264.7
T1 sequence (P29477 whole entry): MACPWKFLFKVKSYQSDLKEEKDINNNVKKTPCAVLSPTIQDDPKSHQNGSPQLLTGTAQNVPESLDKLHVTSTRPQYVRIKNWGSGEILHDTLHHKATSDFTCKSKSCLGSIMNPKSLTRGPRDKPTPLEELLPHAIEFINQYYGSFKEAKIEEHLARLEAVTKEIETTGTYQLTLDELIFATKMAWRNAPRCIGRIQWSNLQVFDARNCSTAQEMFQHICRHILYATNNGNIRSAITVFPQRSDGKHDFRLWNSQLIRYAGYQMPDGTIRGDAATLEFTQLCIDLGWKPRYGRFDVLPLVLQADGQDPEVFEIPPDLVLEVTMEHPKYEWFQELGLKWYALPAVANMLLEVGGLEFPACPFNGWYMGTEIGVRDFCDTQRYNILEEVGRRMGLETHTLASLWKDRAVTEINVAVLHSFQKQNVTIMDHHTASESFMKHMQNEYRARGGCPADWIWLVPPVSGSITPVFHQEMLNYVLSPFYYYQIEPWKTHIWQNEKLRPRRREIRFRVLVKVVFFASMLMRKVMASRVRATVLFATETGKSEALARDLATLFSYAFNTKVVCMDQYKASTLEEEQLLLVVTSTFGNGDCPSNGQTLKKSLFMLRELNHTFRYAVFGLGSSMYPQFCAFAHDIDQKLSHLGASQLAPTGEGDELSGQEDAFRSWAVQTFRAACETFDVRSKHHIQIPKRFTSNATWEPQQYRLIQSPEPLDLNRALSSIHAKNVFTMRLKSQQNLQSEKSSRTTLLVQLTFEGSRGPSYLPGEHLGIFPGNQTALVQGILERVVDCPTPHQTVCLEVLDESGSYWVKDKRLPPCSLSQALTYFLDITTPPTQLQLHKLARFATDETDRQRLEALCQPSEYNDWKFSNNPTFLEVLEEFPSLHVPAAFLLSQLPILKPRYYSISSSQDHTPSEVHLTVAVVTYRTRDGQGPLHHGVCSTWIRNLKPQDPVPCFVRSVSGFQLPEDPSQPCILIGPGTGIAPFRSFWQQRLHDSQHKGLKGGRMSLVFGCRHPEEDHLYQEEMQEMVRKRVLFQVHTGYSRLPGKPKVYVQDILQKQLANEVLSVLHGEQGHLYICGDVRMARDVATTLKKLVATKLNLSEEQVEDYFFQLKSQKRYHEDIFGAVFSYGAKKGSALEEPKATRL

[2] = target: T2, Nitric oxide synthase, inducible (Mus musculus) (UniProt P29477); assay: Inhibition of iNOS in mouse RAW264.7 cells assessed as anti-inflammatory activity by measuring inhibition of LPS-induced nitric oxide production at 100 uM after 24 hrs; assay type: cell-based
T2 sequence (whole entry): T1 sequence (P29477 whole entry)
How it was run: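 RAW 264.7 murine macrophages grown to confluence over 24 h, then held 4 h in serum-free DMEM. Compounds or vehicle (0.1% DMSO) were added with or without LPS (200 ng/mL) for 24 h. Supernatant nitrite was measured by Griess reagent, 10 min at room temperature, A550, against a sodium nitrite standard curve. Results are % inhibition versus vehicle plus LPS; Emax is taken at 100 μM; mean ± SE.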

O=C(O)[C@H]1[C@H]2C=C[C@@H]3[C@@H]1C[C@H]1[C@H](CCCc4ccc5c(c4)OCO5)[C@@H]2[C@@H]31 (relative stereo)
pIC50 [1]: 4.24
Emax [2]: 77.9%

N=C(N)NN [PIMAGEDINE]
pIC50 [1]: 4.58

COc1cc([C@@H]2O[C@@H](c3cc(OC)c4c(c3)OCO4)[C@H](C)[C@H]2C)cc(OC)c1OC (relative stereo)
pIC50 [1]: 4.31
Emax [2]: 63.4%

COc1cc([C@@H]2O[C@@H](c3cc(OC)c4c(c3)OCO4)[C@H](C)[C@H]2C)cc2c1OCO2 (relative stereo)
pIC50 [1]: 4.28
Emax [2]: 65.6%

CC(C)CNC(=O)[C@@H]1C=C[C@@H]2C[C@H]3[C@H](Cc4ccc5c(c4)OCO5)[C@H]4C=C[C@@H]1[C@@H]2[C@H]43 (relative stereo) [ENDIANDRAMIDE A]
pIC50 [1]: 5.02
Emax [2]: 97.3%

N=C(NCCC[C@H](N)C(=O)O)N[N+](=O)[O-] [NITROARGININE]
pIC50 [1]: 3.82
Emax [2]: 43.7%

O=C(O)[C@@H]1C=C[C@@H]2C[C@H]3[C@H](Cc4ccc5c(c4)OCO5)[C@H]4C=C[C@@H]1[C@@H]2[C@H]43 (relative stereo) [TSANGIBEILIN B]
pIC50 [1]: 4.37
Emax [2]: 96.1%

O=C(O)[C@@H]1C=C[C@@H]2C[C@H]3[C@H](CCCc4ccc5c(c4)OCO5)[C@H]4C=C[C@@H]1[C@@H]2[C@H]43 (relative stereo) [TSANGIBEILIN A]
pIC50 [1]: 4.30
Emax [2]: 96.9%

O=C(O)/C=C/[C@H]1[C@@H]2C=C[C@@H]3[C@H]1C[C@H]1[C@H](CCCCCc4ccc5c(c4)OCO5)[C@H]2[C@@H]31 (relative stereo)
pIC50 [1]: 4.40
Emax [2]: 91.4%

CC(C)CNC(=O)[C@H]1[C@H]2C=C[C@@H]3[C@@H]1C[C@H]1[C@H](CCCc4ccc5c(c4)OCO5)[C@@H]2[C@@H]31 (relative stereo)
pIC50 [1]: 4.79
Emax [2]: 72.1%

COc1cc([C@@H]2O[C@@H](c3cc(OC)c4c(c3)OCO4)[C@H](C)[C@H]2C)cc(O)c1OC (relative stereo) [BEILSCHMINOL A]
pIC50 [1]: 4.29
Emax [2]: 86.6%

COc1cc(C(=O)O[C@@H](c2cc(OC)c(OC)c(OC)c2)[C@H](C)C(C)=O)cc(OC)c1OC [TSANGIN C]
pIC50 [1]: 4.29
Emax [2]: 85.5%
